M18AAP inhibitor: blocks P. falciparum M18 aspartyl aminopeptidase; recombinant PfM18AAP, H-Glu-NHMec fluorogenic cleavage; inhibition, % at 7.35 µM; 290,000 tested, 1.2% active; AID 1822;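 active = inhibition above the campaign mean inhibition over all tested compounds plus 3 SD, cut at about 28% in these data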;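 also: 0% = plate median of test compound wells and 100% = 2 mM ZnCl2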
m5-HT2A agonist: mouse HTR2A agonism via beta-arrestin recruitment. P35363. CHO-K1 mHTR2A beta-arrestin complementation, luminescence; percent of 30 µM serotonin response. activation, % at 7.6 µM. 360,000 tested, 0.66% active;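 active = activation above a run cutoff, the mean activation of all tested compounds plus 3 SD, cut at about 14% in these data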;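 also: 0% = plate median of compound wells and 100% = 30 µM serotonin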
sPLA2-III inh: Blocks human group III sPLA2 activity. Q9NZ20. QFRET BODIPY PC-A2 liposome hydrolysis, fluorescence. inhibition, % at 12.2 µM. 370,000 tested, 0.56% active. AID 743126;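 active = inhibition above mean plus 3 SD of compounds lying within the high and low control bounds, cut at about 19% in these data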;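 also: 0% = median of test compound wells and 100% = no enzyme DMSO wells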
Target sequence (Q9NZ20 whole entry, looked up): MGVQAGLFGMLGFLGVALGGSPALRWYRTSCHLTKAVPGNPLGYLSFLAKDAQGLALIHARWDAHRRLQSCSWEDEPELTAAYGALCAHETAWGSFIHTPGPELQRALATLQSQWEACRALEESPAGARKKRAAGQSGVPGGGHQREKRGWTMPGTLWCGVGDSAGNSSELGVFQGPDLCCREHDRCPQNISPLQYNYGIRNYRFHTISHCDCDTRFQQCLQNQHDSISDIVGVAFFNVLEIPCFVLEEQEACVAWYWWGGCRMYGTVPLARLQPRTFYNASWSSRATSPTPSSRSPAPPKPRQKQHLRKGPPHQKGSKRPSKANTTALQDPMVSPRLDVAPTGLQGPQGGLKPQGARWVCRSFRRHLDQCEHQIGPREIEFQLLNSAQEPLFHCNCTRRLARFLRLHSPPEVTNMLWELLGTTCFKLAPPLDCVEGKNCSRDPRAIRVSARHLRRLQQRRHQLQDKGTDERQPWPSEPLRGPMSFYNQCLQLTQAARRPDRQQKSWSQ
Arr AP2 block: human beta-arrestin and AP2 interaction inhibition; FITC-arrestin peptide / GST-AP2 beads, flow cytometry; AP2 beta2 appendage carries R879A mutation; inhibition, % at 10 µM; 340,000 tested, 0.31% active; AID 504490;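 active = inhibition above a set limit, near 3 SD of compounds lacking own fluorescence, cut at about 54% in these data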;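 also: plate controls were DMSO wells for no effect and 5 µM unlabelled arrestin peptide for full effect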
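Material – AP2 appendage R879A on GSH beads · Buffer or medium – PBS with 0.05% Tween 20 and 0.1% BSA · Probe or stimulus – fluorescein-tagged arrestin peptide at 50 nM final · Incubation – compound with beads 12 min RT, then probe 1 h RT · Detection – high-throughput flow cytometry of beads, ex 488, em 535 nm · Evaluation – percent response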
CendR NRP1 mod: modulators of CendR peptide binding to human neuropilin-1 | O14786 | FAM-RPARPAR peptide binding to NRP-1, fluorescence polarization | inhibition, % at 25 µM | 360,000 tested, 0.85% active | AID 602438;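 active = inhibition or corrected inhibition above about 18%, plus a signal ratio from 0.5 to 1.5, limit read from the data, passing the limit was not always enough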
Lipid droplet: hepatic lipid droplet formation modulation | AML12 mouse hepatocytes, oleate lipid droplets, BODIPY imaging | inhibition, % at 6.5 µM | 240,000 tested, 0.4% active;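 active = lipid droplet intensity inhibited by at least 50%, with more than 500 cells counted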
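Material: mouse AML12 hepatocyte cell line, fixed after treatment; Timing: compound with oleate, overnight; Technique: high-content imaging of BODIPY-stained droplets and DAPI nuclei; Probe or stimulus: oleate, 100 µM final; Dosing: compound at 6.5 µM only.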
hGIII sPLA2 conf: human GIII-sPLA2 inhibition, confirmation | recombinant hGIII-sPLA2, BODIPY PC-A2 QFRET fluorescence | shares compounds with sPLA2-III inh | 2,000 tested, 34% active | AID 743280 | inhibition, % at 12.2 µM;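 active = mean inhibition across triplicates above the hit cutoff set in the earlier primary screen, cut at about 19% in these data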;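 also: 0% = enzyme with DMSO and 100% = DMSO wells lacking enzyme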
535nm interf: counter-screen for HGIII-sPLA2 inhibitors: 535nm fluorescence interference. shares compounds with sPLA2-III inh. BODIPY FL product fluorescence interference, QFRET. inhibition, % at 12.2 µM. 2,000 tested, 8.5% active. AID 743282;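 active = average inhibition above the solvent-only control mean plus 3 SD, cut at about 6% in these data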;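 also: 0% = DMSO with substrate plus product and 100% = DMSO with substrate alone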
BODIPY interf DR: interferes with 535nm fluorescence in dose response counter-screen; shares compounds with sPLA2-III inh; BODIPY FL product fluorescence interference, cell-free; IC50, µM; 240 tested, under 10 active; AID 743455;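 active = IC50 at or below 10 µM; inactive = IC50 above 10 µM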
Starred values were filed as active, the others as inactive; nt = no result given. Rows were chosen to be rich in hits. Some 3.3% of all compounds tested hit in one or more screens of this group.

SMILES	M18AAP inhibitor	m5-HT2A agonist	sPLA2-III inh	Arr AP2 block	CendR NRP1 mod	Lipid droplet	hGIII sPLA2 conf	535nm interf	others
COc1cc(NC(=S)N2CCN(c3ccccn3)CC2)c(OC)cc1Cl	23	7	22*	2	0	1	16	-6
Cc1ccc(-c2cn(-c3ccccc3F)c(=S)[nH]2)cc1	10	-1	27*	23	2	2	24*	4
CCCCOC(=O)CCN1C(=O)/C(=C2\SC(=S)N(CCC(=O)OCCCC)C2=O)SC1=S	4	3	22*	27	28*	21	-6	-2
Cc1cc2nc(C)c(=O)n(C)c2cc1C	-2	6	23*	4	-4	0	6	-8
CC(=O)Nc1ccc(-c2csc(NNC(=O)c3ccccc3)n2)cc1	25	6	33*	4	-18	5	22*	4
CCn1cc(/C=C(\NC(=O)c2ccccc2F)C(=O)N2CCN(C)CC2)c2ccccc21	nt	0	-1	nt	-1	nt	nt	nt
Cc1ccc(S(=O)(=O)NNC(=O)c2sc(=S)n(C)c2C)cc1	27	4	23*	9	-6	14	6	-2
CCOC(=O)[C@]12CCCC=C1N(Cc1ccccc1)C(=O)[C@H](CC(=O)NCc1ccc(C)o1)C2	nt	-1	0	nt	-8	nt	nt	nt
O=C(NCc1cccnc1)c1cc(C2CCCCN2C(=O)c2ccccc2)on1 (configuration not stated)	nt	3	0	nt	-3	nt	nt	nt
COc1ccc2nc(Cl)c(C=O)c(N3CCOCC3)c2c1	nt	3	4	nt	-7	nt	nt	nt
Cn1cccc1CC(=O)NNC(=S)Nc1ccccc1Cl	12	-1	25*	25	2	8	29*	-3	BODIPY interf DR=>122
CCCCCC(=O)NNC(=S)NC(=O)c1ccccc1[N+](=O)[O-]	12	-1	21*	46	-14	12	33*	-2	BODIPY interf DR=>122
O=C(NC1CC1c1ccccc1)N1CCC(c2nc3ccc(Cl)cc3[nH]2)CC1 (configuration not stated)	nt	nt	1	nt	nt	nt	nt	nt
O=C1c2ccccc2C(=O)N1Cc1ccc2c(c1)OCO2	1	-2	-2	7	9	10	nt	nt
Cc1ccc(NC(=S)NNC(=O)c2nn(C)c(C)c2Cl)cc1	7	1	38*	-2	-3	nt	48*	1	BODIPY interf DR=>122
CC(=O)NC(c1ccc(Cl)cc1Cl)c1ccc2cccnc2c1O (configuration not stated)	10	-4	19*	-21	13	-48	23*	-9
Cn1cccc1Cc1nnc(SCC(=O)Nc2ccc3c(c2)OCO3)n1CCc1ccccc1	2	1	-27	3	-3	9	nt	nt
CCCn1c(=O)c(C(=O)NNC(=O)c2ccccc2Cl)c(O)c2ccccc21	2	-3	21*	-35	-7	-4	20*	1
O=C(NC(=S)N1CCN(c2ccc(C(F)(F)F)cc2[N+](=O)[O-])CC1)c1cccs1	2	-9	31*	3	8	6	47*	9.5*
Nc1ncnc2c1ncn2[C@@H]1O[C@H](C(=O)N[C@@H](CO)Cc2ccccc2)[C@@H](O)[C@H]1O	nt	0	1	nt	2	nt	nt	nt
COc1ccccc1CN(C)C(=O)c1cccc(S(=O)(=O)N2CCCc3ccccc32)c1	nt	-11	-3	-10	2	nt	nt	nt
COc1ccc(N)c2c1C(=O)c1ccccc1C2=O	3	-1	33*	7	2	0	37*	14*
C[C@@H]1[C@@H](O)C[C@@]2(CC(=O)c3ccccc3O2)O[C@H]1c1ccccc1	nt	nt	-5	nt	nt	nt	nt	nt
COc1ccccc1N1CCN(N=Cc2ccccc2Br)CC1	nt	nt	19*	nt	nt	nt	7	-9
COc1ccc(C(=O)Nc2ccc(N3CCCC3)cc2)cc1OC	21	-2	5	10	-3	8	nt	nt
SMILES	M18AAP inhibitor	m5-HT2A agonist	sPLA2-III inh	Arr AP2 block	CendR NRP1 mod	Lipid droplet	hGIII sPLA2 conf	535nm interf	others
O=C(NNC(=S)Nc1ccc(F)cc1)c1ccccc1OC(F)F	3	-1	21*	-6	6	-9	26*	5
COc1ccc(CNC(=O)O[C@H]2CN(C(=O)OC(C)C)N(C(=O)OC(C)C)[C@@H]3CN(S(=O)(=O)c4ccc(C)cc4)C[C@]23O)cc1OC	nt	-1	-23	nt	-1	nt	nt	nt
COc1ccc(-c2cc(C(F)(F)F)nc(SCC(=O)NCc3cnn(C)c3C)n2)cc1OC	1	2	24*	1	-5	-21	0	-14
O=C(Nc1ncccn1)c1ccc([N+](=O)[O-])cc1[N+](=O)[O-]	nt	4	19	-4	-11	nt	nt	nt
c1ccc2c(c1)c1c3n2CCNC3CCC1 (configuration not stated)	6	2	26*	-1	-3	-1	30*	0	BODIPY interf DR=>122
COc1ccc(-c2cc(C(F)(F)F)nc(SCC(=O)NCc3ccco3)n2)cc1OC	13	3	-1	14	3	-14	nt	nt
Cc1cc(N2C(=O)C(O)=C(C(=O)c3cccs3)C2c2cccc(O)c2)no1 (configuration not stated)	25	1	-12	-5	14	nt	nt	nt
COc1ccc(C2Nc3ccccc3NC3=C2C(=O)CC(C)(C)C3)cc1O (configuration not stated)	-6	1	-20	0	-14	2	nt	nt
Cc1ccc(-c2csc(C(O)c3ccc(F)c(F)c3)n2)cc1C (configuration not stated)	nt	-1	-14	nt	4	nt	nt	nt
COc1ccc(C(=S)Nc2ccc(N(C)C)cc2)cc1	4	-4	23*	27	7	0	26*	5
O=C(Cn1nnc(-c2ccccc2)n1)NNC(=O)c1cccc([N+](=O)[O-])c1	0	-4	-5	-3	2	2	nt	nt
NNC(=O)Cc1cccc2ccc(Cl)cc12	nt	-9	-6	nt	-7	nt	nt	nt
COc1cc(C(=O)NNC(=S)NC(=O)c2ccccc2C)cc(OC)c1OC	7	-6	26*	-3	-1	-7	25*	-13
CCOc1ccc(OCCC(=O)OCC(=O)N2CCN(S(=O)(=O)c3ccc(Cl)cc3)CC2)cc1	10	2	-18	-7	2	4	nt	nt
Cc1cc(C(=O)c2ccc(Cl)cc2)c(NC(=O)CCl)s1	5	-3	19*	1	-4	-13	3	-7
CC(/C=C1\SC(=S)N(CCC(=O)Nc2ccc(O)cc2)C1=O)=C\c1ccccc1	2	-3	19*	-17	4	5	-3	4

Bioassay records from PubChem BioAssay.
